From ChEMBL document CHEMBL1134779, “Synthesis and characterization of the antitumor activities of analogues of meridine, a marine pyridoacridine alkaloid” (J Med Chem, 2001)

Columns and labels:
[1] = system: A-427; experiment: In vitro inhibition of A-427 (human lung cancer) cell growth.; format: functional, cell-based
Outline: (§1)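 Human cancer lines from ATCC, grown at 37 °C in sealed dishes in Eagle's MEM with 5% FCS. Cells were seeded at 40000 cells/mL and plated for 24 h before drug exposure. Six concentrations from 10^-5 to 10^-10 M were tested. Growth was read by MTT reduction to formazan at 570 nm (reference 630 nm), in sextuplicate. IC50 is the concentration giving 50% growth reduction versus control.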

[2] = system: A549; experiment: In vitro inhibition of A549 (human lung cancer) cell growth.; format: functional, cell-based; outline: as §1
[3] = system: J82; experiment: In vitro inhibition of J82 (human bladder cancer) cell growth.; format: functional, cell-based; outline: as §1
[4] = system: MCF7; experiment: In vitro inhibition of MCF-7 (human breast cancer) cell growth.; format: functional, cell-based; outline: as §1
[5] = system: PC-3; experiment: In vitro inhibition of PC-3 (human prostate cancer) cell growth.; format: functional, cell-based; outline: as §1
[6] = In vitro inhibition of T24 (human bladder cancer) cell growth.; format: functional, cell-based; details: T-24; outline: as §1
[7] = system: T47D; experiment: In vitro inhibition of T-47D (human breast cancer) cell growth.; format: functional, cell-based; outline: as §1
[8] = system: U373 MG; experiment: In vitro inhibition of U-373 MG (human glioblastoma) cell growth.; format: functional, cell-based, U-373MG ATCC; outline: as §1
[9] = system: HCT-15; experiment: In vitro inhibition of HCT-15 (human colon cancer) cell growth.; format: functional, cell-based; outline: as §1
[10] = system: LoVo; experiment: In vitro inhibition of LoVo (human colon cancer) cell growth.; format: functional, cell-based; outline: as §1
[11] = system: U-87 MG; experiment: In vitro inhibition of U-87 MG (human glioblastoma) cell growth.; format: functional, cell-based, U-87MG ATCC; outline: as §1
[12] = system: SW1088 (human); experiment: In vitro inhibition of SW1088 (human astrocytoma) cell growth.
[13] = system: T47D; experiment: Ctotoxic related antitumor activity against human cancer cell lines T-47 D; format: functional, cell-based; outline: as §1

SMILES	IC50 [2]	IC50 [4]	IC50 [5]	IC50 [7]	IC50 [9]	IC50 [10]	IC50 [11]	IC50 [12]	IC50 [1]	IC50 [3]	IC50 [6]	IC50 [8]	IC50 [13]
O=C1c2nccc(Cl)c2C(=O)c2c(-c3ccccc3NC(=O)C(F)(F)F)ccnc21	0.07 µM	0.06 µM	0.9 µM	2.1 µM	0.01 µM	0.06 µM	0.05 µM	3.8 µM	0.6 µM	3.3 µM	0.2 µM	0.09 µM	–
O=C1c2nc(O)ccc2C(=O)c2c(-c3ccccc3NC(=O)C(F)(F)F)ccnc21	0.05 µM	0.03 µM	0.9 µM	0.2 µM	0.06 µM	0.04 µM	0.04 µM	0.06 µM	0.04 µM	2.1 µM	0.05 µM	0.04 µM	–
O=C1c2ncccc2C(=O)c2c(-c3ccccc3NC(=O)C(F)(F)F)ccnc21	0.006 µM	0.006 µM	0.06 µM	0.05 µM	0.008 µM	0.007 µM	0.0009 µM	0.06 µM	0.03 µM	0.06 µM	0.2 µM	0.005 µM	–
O=C1c2nccc(O)c2C(=O)c2c(-c3ccccc3[N+](=O)[O-])ccnc21	2.3 µM	3.9 µM	7.3 µM	4.5 µM	3.5 µM	2.9 µM	0.8 µM	2.9 µM	1.2 µM	5.3 µM	2.3 µM	4 µM	–
Nc1ccnc2c1C(=O)c1c(-c3ccccc3[N+](=O)[O-])ccnc1C2=O	0.6 µM	3.1 µM	5.1 µM	5.5 µM	0.5 µM	5.7 µM	2.7 µM	4.8 µM	5.5 µM	3 µM	3.6 µM	3.1 µM	–
O=C1c2nccc(Br)c2-c2nc3ccccc3c3ccnc1c23	3.3 µM	1.1 µM	4.9 µM	4.4 µM	3.6 µM	0.8 µM	0.7 µM	3 µM	0.7 µM	9 µM	0.7 µM	0.9 µM	–
COc1ccnc2c1C(=O)c1c(-c3ccccc3[N+](=O)[O-])ccnc1C2=O	0.02 µM	0.05 µM	3.1 µM	5.1 µM	0.09 µM	0.05 µM	0.009 µM	3.9 µM	0.7 µM	0.4 µM	0.02 µM	0.03 µM	–
O=C1c2nccc(-c3ccccc3NC(=O)C(F)(F)F)c2C(=O)c2c([N+](=O)[O-])ccnc21	0.9 µM	0.7 µM	0.6 µM	4.3 µM	0.6 µM	0.9 µM	4.7 µM	6 µM	4.5 µM	3.9 µM	5.4 µM	0.9 µM	–
Nc1ccnc2c1C(=O)c1c(-c3ccccc3NC(=O)C(F)(F)F)ccnc1C2=O	0.6 µM	0.8 µM	0.6 µM	1.2 µM	0.6 µM	0.7 µM	0.3 µM	0.8 µM	0.5 µM	2.7 µM	0.7 µM	0.9 µM	–
O=C1c2ncccc2-c2nc3ccccc3c3ccnc1c23	0.02 µM	0.0009 µM	0.04 µM	0.01 µM	0.005 µM	0.02 µM	< 0.0001 µM	0.06 µM	0.0008 µM	0.007 µM	< 0.0001 µM	0.0007 µM	–
Nc1ccnc2c1-c1nc3ccccc3c3ccnc(c13)C2=O	0.08 µM	0.09 µM	0.5 µM	0.6 µM	0.3 µM	0.09 µM	0.07 µM	0.08 µM	0.06 µM	0.7 µM	0.07 µM	0.1 µM	–
COc1ccnc2c1C(=O)c1c(-c3ccccc3NC(=O)C(F)(F)F)ccnc1C2=O	< 0.0001 µM	0.0003 µM	0.05 µM	0.03 µM	0.002 µM	0.0001 µM	< 0.0001 µM	0.05 µM	0.05 µM	0.0009 µM	0.007 µM	< 0.0001 µM	–
O=C1c2nccc([N+](=O)[O-])c2-c2nc3ccccc3c3ccnc1c23	0.8 µM	0.07 µM	4.2 µM	0.6 µM	0.6 µM	0.09 µM	0.07 µM	5.5 µM	2.4 µM	0.5 µM	0.7 µM	0.09 µM	–
CCOC(=O)c1cnc2c(c1)C(=O)c1c(-c3ccccc3NC(=O)C(F)(F)F)ccnc1C2=O	0.09 µM	0.5 µM	1.3 µM	–	0.1 µM	0.8 µM	0.08 µM	0.8 µM	0.6 µM	5.2 µM	0.6 µM	0.4 µM	2.6 µM
O=C1c2nccc(O)c2-c2nc3ccccc3c3ccnc1c23 [MERIDINE]	0.08 µM	0.09 µM	0.5 µM	0.07 µM	0.2 µM	0.07 µM	0.1 µM	2 µM	0.2 µM	8.2 µM	0.05 µM	0.1 µM	–

Further compounds by falling IC50 [2], results first:

IC50 [2]	IC50 [4]	IC50 [5]	IC50 [7]	IC50 [9]	IC50 [10]	IC50 [11]	IC50 [12]	SMILES	IC50 [1]	IC50 [3]	IC50 [6]	IC50 [8]	IC50 [13]
0.9 µM	1.8 µM	5 µM	0.8 µM	2.8 µM	3.9 µM	2 µM	5.4 µM	O=C1c2nccc(Cl)c2C(=O)c2c(-c3ccccc3[N+](=O)[O-])ccnc21	3.5 µM	0.5 µM	5.5 µM	4.8 µM	–
0.08 µM	0.7 µM	5.7 µM	2.9 µM	0.2 µM	0.7 µM	0.07 µM	2.8 µM	CCOC(=O)c1cnc2c(c1)-c1nc3ccccc3c3ccnc(c13)C2=O	0.8 µM	5.2 µM	0.9 µM	0.7 µM	–
0.07 µM	0.09 µM	2.7 µM	0.3 µM	0.09 µM	0.07 µM	0.06 µM	0.09 µM	CC(=O)Nc1ccnc2c1C(=O)c1c(-c3ccccc3NC(=O)C(F)(F)F)ccnc1C2=O	0.06 µM	3.5 µM	0.4 µM	0.09 µM	–
0.06 µM	0.08 µM	0.6 µM	0.5 µM	0.07 µM	0.08 µM	0.05 µM	0.1 µM	CN(C)c1ccnc2c1-c1nc3ccccc3c3ccnc(c13)C2=O	0.06 µM	1.3 µM	0.2 µM	0.08 µM	–
0.06 µM	0.1 µM	0.6 µM	0.7 µM	0.2 µM	0.1 µM	0.06 µM	0.4 µM	CN(C)c1ccnc2c1C(=O)c1c(-c3ccccc3NC(=O)C(F)(F)F)ccnc1C2=O	0.07 µM	2 µM	0.3 µM	0.3 µM	–
0.007 µM	0.08 µM	0.5 µM	2.7 µM	0.1 µM	0.05 µM	0.02 µM	4.3 µM	O=C1c2nccc(Cl)c2-c2nc3ccccc3c3ccnc1c23	0.9 µM	0.09 µM	0.09 µM	0.1 µM	–
0.0003 µM	< 0.0001 µM	0.06 µM	0.03 µM	0.002 µM	0.0003 µM	< 0.0001 µM	0.06 µM	COc1ccnc2c1-c1nc3ccccc3c3ccnc(c13)C2=O	0.005 µM	0.0009 µM	0.006 µM	< 0.0001 µM	–
